Laboratory results taken from ChEMBL document CHEMBL2424622, “Development of amino-pyrimidine inhibitors of c-Jun N-terminal kinase (JNK): kinase profiling guided optimization of a 1,2,3-benzotriazole lead” (Bioorg Med Chem Lett, 2013).

Columns and labels:
[1] = target: Tyrosine-protein kinase Yes (Homo sapiens) (UniProt P07947); test: Competitive binding affinity to YES (unknown origin) at 10 uM in presence of ATP relative to control
Outline: (§1)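 In vitro ATP-site competition binding assay across a diverse panel of 128 kinases, with compound tested at a single concentration. Kinase selectivity scores (S15) were calculated from the panel profiles.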

[2] = target: Dual specificity protein kinase CLK1 (Homo sapiens) (UniProt P49759); test: Competitive binding affinity to CLK1 (unknown origin) at 10 uM in presence of ATP relative to control
[3] = target: BMP-2-inducible protein kinase (Homo sapiens) (UniProt Q9NSY1); test: Competitive binding affinity to BIKE (unknown origin) at 10 uM in presence of ATP relative to control
[4] = target: Phosphorylase b kinase gamma catalytic chain, skeletal muscle/heart isoform (Homo sapiens) (UniProt Q16816); test: Competitive binding affinity to PHKG1 (unknown origin) at 10 uM in presence of ATP relative to control; outline: as §1
[5] = target: T1, Cytoplasmic tyrosine-protein kinase BMX (Homo sapiens) (UniProt P51813); test: Competitive binding affinity to BMX (unknown origin) at 10 uM in presence of ATP relative to control
T1 sequence (whole entry): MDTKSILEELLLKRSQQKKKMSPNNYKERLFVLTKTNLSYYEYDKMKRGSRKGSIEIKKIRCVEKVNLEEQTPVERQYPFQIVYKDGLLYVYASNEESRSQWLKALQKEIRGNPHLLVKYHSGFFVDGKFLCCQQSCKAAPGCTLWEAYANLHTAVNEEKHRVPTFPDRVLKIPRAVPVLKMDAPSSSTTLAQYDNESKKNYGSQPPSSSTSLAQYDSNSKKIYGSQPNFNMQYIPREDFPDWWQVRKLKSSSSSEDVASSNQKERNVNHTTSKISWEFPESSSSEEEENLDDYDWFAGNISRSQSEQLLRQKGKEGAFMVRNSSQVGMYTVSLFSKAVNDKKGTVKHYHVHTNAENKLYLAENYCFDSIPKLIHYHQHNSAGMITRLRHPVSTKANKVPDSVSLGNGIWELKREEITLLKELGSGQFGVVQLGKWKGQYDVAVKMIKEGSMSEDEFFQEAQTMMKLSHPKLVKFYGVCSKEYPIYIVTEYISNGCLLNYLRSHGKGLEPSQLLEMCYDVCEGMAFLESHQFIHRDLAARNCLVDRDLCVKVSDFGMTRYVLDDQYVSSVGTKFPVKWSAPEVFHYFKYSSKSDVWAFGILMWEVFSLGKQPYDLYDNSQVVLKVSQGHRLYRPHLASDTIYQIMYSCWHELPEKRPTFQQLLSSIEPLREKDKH

[6] = system: Serine/threonine-protein kinase B-raf (Homo sapiens), P15056 [V600E]; test: Competitive binding affinity to BRAF V600E mutant (unknown origin) at 10 uM in presence of ATP relative to control
[7] = target: Mitogen-activated protein kinase 8 (Homo sapiens, UniProt P45983)
[8] = target: Mitogen-activated protein kinase 10 (Homo sapiens, UniProt P53779); test: Competitive binding affinity to JNK3 (unknown origin) at 10 uM in presence of ATP relative to control
Outline: (§2)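 In vitro ATP-site competition binding assay across a diverse panel of 128 kinases, with each compound tested at a single concentration. Kinase binding is expressed relative to control.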

[9] = target: Casein kinase II subunit alpha (Homo sapiens) (UniProt P68400); test: Competitive binding affinity to CSNK2A1 (unknown origin) at 10 uM in presence of ATP relative to control
[10] = target: T2, Ephrin type-A receptor 3 (Homo sapiens) (UniProt P29320); test: Competitive binding affinity to EPHA3 (unknown origin) at 10 uM in presence of ATP relative to control
T2 sequence (whole entry): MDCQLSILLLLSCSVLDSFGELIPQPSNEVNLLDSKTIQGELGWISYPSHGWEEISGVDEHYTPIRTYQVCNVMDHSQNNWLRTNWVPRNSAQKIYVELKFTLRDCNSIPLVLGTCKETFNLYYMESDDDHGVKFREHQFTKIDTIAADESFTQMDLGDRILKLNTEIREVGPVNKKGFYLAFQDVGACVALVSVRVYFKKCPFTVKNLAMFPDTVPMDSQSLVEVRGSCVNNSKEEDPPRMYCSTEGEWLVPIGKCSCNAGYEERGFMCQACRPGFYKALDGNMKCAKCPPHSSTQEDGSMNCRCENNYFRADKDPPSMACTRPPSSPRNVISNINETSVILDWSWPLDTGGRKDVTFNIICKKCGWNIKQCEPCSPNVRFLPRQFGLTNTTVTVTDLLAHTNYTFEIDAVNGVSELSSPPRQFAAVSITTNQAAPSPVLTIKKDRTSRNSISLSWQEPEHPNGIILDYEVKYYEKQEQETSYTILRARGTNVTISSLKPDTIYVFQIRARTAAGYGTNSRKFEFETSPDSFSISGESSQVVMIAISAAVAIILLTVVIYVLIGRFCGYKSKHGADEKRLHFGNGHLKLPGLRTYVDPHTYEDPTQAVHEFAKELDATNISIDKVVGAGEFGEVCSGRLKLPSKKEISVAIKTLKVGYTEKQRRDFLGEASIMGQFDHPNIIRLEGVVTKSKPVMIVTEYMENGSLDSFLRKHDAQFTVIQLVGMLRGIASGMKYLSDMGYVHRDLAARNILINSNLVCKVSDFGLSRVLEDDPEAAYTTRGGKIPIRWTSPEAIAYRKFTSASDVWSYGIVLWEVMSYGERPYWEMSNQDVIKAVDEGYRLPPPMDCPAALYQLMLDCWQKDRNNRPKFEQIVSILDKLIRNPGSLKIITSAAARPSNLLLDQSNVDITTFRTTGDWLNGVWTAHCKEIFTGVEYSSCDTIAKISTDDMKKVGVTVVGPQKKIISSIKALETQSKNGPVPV
Outline: (§3)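 In vitro ATP-site competition binding assay, part of profiling against a diverse panel of 128 kinases. Each compound was tested at a single concentration of 10 µM. Kinome selectivity was summarized as S15 selectivity scores.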

[11] = target: Tyrosine-protein kinase SYK (Homo sapiens) (UniProt P43405); test: Competitive binding affinity to SYK (unknown origin) at 10 uM in presence of ATP relative to control; outline: as §1
[12] = target: AP2-associated protein kinase 1 (Homo sapiens) (UniProt Q2M2I8); test: Competitive binding affinity to AAK1 (unknown origin) at 10 uM in presence of ATP relative to control; outline: as §2
[13] = target: Cyclin-dependent kinase 5 (Homo sapiens) (UniProt Q00535); test: Competitive binding affinity to CDK5 (unknown origin) at 10 uM in presence of ATP relative to control
[14] = target: Tyrosine-protein kinase Fer (Homo sapiens) (UniProt P16591); test: Competitive binding affinity to FER (unknown origin) at 10 uM in presence of ATP relative to control; outline: as §3
[15] = target: Death-associated protein kinase 3 (Homo sapiens, UniProt O43293); test: Competitive binding affinity to DAPK3 (unknown origin) at 10 uM in presence of ATP relative to control; outline: as §2
Sequence of Death-associated protein kinase 3 (O43293 whole entry, looked up): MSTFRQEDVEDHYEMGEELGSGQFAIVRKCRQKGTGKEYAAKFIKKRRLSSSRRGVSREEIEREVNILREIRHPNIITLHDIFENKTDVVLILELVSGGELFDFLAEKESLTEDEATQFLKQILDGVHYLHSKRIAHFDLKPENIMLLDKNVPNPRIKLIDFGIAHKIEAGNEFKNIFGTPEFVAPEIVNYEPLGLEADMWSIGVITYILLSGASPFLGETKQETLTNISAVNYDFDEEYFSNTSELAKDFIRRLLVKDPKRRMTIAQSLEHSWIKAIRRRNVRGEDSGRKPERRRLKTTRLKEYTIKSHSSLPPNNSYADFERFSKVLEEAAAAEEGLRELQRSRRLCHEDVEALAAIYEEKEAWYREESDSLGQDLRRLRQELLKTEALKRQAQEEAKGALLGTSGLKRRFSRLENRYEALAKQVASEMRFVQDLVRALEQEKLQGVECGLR

Sequence of Casein kinase II subunit alpha (Homo sapiens) (P68400 whole entry, looked up): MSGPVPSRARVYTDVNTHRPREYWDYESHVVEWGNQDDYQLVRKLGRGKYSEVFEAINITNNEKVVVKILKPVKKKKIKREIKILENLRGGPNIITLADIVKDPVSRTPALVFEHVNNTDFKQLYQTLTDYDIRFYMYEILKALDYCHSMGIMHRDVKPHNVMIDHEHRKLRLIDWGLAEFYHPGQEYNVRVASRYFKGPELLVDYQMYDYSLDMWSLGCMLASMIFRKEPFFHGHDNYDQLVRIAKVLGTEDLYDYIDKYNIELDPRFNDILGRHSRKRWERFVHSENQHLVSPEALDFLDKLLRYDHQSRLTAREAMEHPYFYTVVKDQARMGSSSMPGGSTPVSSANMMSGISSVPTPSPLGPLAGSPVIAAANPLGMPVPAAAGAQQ
Sequence of Mitogen-activated protein kinase 8 (P45983 whole entry): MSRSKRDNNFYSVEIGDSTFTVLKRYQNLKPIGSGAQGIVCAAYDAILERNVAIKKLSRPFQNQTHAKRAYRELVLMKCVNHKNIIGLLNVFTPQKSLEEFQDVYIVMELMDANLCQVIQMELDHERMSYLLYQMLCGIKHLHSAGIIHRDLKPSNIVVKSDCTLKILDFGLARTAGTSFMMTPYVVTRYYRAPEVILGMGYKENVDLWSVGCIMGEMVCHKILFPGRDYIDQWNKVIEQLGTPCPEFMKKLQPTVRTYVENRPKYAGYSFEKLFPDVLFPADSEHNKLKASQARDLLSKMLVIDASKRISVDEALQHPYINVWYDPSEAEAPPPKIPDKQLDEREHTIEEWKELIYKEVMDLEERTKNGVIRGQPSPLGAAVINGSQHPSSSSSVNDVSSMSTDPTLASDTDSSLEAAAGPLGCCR
Sequence of Tyrosine-protein kinase Fer (Homo sapiens) (P16591 whole entry, looked up): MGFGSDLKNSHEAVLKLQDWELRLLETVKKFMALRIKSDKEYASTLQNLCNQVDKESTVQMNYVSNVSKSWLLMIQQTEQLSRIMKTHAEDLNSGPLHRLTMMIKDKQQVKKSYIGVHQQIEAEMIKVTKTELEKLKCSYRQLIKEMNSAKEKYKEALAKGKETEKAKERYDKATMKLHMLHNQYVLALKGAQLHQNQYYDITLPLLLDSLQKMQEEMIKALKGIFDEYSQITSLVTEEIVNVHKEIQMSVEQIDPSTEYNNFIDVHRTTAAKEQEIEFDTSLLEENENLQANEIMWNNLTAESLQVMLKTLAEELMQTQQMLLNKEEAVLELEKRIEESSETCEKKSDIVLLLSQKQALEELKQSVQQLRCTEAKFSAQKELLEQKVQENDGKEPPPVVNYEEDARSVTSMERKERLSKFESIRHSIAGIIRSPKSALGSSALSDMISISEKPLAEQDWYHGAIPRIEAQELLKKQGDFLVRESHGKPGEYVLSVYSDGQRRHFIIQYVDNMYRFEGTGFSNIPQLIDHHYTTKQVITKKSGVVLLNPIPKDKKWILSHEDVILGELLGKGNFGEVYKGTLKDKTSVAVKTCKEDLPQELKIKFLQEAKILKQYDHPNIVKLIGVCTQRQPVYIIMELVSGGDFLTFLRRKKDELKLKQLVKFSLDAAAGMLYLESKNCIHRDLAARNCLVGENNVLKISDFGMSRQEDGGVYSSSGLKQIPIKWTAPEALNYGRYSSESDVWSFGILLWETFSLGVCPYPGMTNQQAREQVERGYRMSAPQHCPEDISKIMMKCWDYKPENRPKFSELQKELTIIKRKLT
Sequence of Mitogen-activated protein kinase 10 (P53779 whole entry): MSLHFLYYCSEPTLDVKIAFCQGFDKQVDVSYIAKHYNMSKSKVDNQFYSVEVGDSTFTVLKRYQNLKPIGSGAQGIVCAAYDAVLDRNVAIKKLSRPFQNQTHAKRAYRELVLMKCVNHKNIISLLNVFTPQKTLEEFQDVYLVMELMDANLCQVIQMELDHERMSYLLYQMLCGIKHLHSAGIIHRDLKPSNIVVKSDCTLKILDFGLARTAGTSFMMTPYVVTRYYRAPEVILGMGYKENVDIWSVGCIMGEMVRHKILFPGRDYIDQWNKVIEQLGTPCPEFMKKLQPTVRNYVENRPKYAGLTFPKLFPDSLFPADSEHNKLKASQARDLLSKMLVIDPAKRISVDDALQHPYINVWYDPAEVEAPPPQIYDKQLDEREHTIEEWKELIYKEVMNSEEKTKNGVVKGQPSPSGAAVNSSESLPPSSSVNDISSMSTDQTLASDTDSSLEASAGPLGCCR
Sequence of BMP-2-inducible protein kinase (Homo sapiens) (Q9NSY1 whole entry, looked up, canonical isoform): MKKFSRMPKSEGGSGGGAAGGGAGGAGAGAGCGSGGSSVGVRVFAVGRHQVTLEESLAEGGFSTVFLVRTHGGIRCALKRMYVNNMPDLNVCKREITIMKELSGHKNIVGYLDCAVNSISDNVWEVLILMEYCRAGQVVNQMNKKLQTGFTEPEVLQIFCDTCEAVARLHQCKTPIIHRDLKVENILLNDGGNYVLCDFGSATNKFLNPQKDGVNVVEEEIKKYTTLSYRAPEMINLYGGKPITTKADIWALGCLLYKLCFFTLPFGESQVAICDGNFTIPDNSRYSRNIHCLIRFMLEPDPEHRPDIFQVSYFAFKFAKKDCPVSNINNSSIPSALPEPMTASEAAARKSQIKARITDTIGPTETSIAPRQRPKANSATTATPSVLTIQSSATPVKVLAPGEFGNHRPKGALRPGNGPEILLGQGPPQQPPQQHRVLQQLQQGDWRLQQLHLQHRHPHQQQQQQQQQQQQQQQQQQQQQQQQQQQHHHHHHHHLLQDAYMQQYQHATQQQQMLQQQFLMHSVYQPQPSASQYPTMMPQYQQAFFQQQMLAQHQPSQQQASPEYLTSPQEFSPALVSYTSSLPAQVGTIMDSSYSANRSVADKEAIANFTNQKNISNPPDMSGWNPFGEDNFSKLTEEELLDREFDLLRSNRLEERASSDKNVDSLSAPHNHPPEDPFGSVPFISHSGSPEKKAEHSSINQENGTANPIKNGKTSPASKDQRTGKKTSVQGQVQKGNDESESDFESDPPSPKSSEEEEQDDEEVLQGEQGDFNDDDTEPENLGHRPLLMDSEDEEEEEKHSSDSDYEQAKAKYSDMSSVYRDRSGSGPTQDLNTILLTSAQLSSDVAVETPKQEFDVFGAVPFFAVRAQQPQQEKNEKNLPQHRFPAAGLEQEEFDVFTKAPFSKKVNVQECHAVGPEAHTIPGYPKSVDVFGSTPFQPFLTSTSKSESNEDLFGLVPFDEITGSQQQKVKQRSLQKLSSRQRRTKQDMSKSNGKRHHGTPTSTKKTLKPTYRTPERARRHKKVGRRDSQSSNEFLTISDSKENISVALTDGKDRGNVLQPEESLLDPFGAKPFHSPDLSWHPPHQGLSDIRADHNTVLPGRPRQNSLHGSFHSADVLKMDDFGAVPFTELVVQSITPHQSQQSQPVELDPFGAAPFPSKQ
Sequence of Phosphorylase b kinase gamma catalytic chain, skeletal muscle/heart isoform (Homo sapiens) (Q16816 whole entry, looked up, canonical isoform): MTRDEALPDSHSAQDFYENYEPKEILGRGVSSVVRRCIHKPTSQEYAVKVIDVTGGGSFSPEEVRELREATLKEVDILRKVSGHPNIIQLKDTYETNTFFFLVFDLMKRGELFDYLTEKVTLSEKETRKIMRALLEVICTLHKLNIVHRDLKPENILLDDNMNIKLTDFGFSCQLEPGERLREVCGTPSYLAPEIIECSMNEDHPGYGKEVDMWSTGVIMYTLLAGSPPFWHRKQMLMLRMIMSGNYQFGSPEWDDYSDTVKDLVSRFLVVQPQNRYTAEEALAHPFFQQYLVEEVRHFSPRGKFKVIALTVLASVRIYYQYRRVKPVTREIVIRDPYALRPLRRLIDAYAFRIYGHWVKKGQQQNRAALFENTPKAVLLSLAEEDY
Sequence of Serine/threonine-protein kinase B-raf (Homo sapiens), P15056 [V600E] (P15056 whole entry V600E): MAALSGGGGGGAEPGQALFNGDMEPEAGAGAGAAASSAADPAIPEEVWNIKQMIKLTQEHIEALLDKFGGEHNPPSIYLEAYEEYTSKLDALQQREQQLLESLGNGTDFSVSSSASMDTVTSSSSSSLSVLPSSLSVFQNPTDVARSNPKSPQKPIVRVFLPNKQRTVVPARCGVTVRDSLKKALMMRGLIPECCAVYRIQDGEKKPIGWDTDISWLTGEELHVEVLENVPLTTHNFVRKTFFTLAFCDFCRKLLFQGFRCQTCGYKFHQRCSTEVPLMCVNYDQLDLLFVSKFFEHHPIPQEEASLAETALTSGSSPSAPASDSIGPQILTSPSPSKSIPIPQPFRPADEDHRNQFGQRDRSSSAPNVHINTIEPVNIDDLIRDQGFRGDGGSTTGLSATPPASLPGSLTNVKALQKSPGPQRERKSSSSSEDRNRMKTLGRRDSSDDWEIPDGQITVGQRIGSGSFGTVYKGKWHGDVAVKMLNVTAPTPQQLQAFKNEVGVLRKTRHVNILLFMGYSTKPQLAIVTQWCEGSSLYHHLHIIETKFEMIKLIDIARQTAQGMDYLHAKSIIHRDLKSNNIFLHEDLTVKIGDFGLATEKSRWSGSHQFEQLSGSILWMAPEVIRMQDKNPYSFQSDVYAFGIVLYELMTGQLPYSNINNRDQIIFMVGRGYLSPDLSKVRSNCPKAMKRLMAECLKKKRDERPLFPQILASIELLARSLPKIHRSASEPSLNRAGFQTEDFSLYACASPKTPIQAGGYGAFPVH

Row | inhibition [1] [%] | inhibition [2] [%] | inhibition [3] [%] | inhibition [4] [%] | inhibition [5] [%] | inhibition [6] [%] | IC50 [7] [nM] | inhibition [8] [%] | inhibition [9] [%] | inhibition [10] [%] | inhibition [11] [%] | inhibition [12] [%] | inhibition [13] [%] | inhibition [14] [%] | Structure (SMILES) | inhibition [15] [%]
1 | < 50 | 93 | 81 | < 50 | < 50 | < 50 | 55 | 100 | 87 | < 50 | < 50 | 95 | < 50 | < 50 | O[C@H]1CC[C@H](Nc2nccc(-n3ncc4ccccc43)n2)CC1 | < 50
2 | < 50 | 91 | < 50 | < 50 | < 50 | < 50 | 65 | 100 | < 50 | < 50 | < 50 | 70 | < 50 | < 50 | O[C@H]1CC[C@H](Nc2nccc(-n3ccc4ccccc43)n2)CC1 | < 50
3 |  |  |  |  |  |  | 16 | > 85 |  |  |  |  |  |  | CS(=O)(=O)CCCOc1cccc2c1ccn2-c1ccnc(N[C@H]2CC[C@H](C(=O)N3CCC(O)CC3)CC2)n1 | > 85
4 | < 50 | 100 | 99 | 93 | < 50 | < 50 | 74 | 100 | 99 | 82 | < 50 | 99 | 90 | < 50 | N[C@H]1CC[C@H](Nc2nccc(-n3nnc4ccccc43)n2)CC1 | 95
5 | < 50 | 87 | 87 | < 50 | < 50 | < 50 | 63 | 100 | 71 | < 50 | < 50 | 98 | < 50 | < 50 | O=C([C@H]1CC[C@H](Nc2nccc(-n3nnc4ccccc43)n2)CC1)N1CCOCC1 | 64
6 | 78 | 100 | 99 | 77 | < 50 | < 50 | 250 | 100 | 98 | 93 | 69 | 99 | 95 | 97 | O[C@H]1CC[C@H](Nc2nccc(-c3n[nH]c4ccccc34)n2)CC1 | 96
7 | < 50 | 95 | 86 | < 50 | < 50 | < 50 | 29 | 100 | 80 | < 50 | < 50 | 98 | 74 | < 50 | O[C@H]1CC[C@H](Nc2nccc(-n3nnc4ccccc43)n2)CC1 | 93
